# Laboratory results as given in ChEMBL document CHEMBL1156640, “Cyclopeptides with anti-inflammatory activity from seeds of Annona montana” (J Nat Prod, 2008).
# Active and inactive are the calls of the source. The calls are words filed in the database; no cut-off is given here. Peptide text beside a SMILES is read from it.
# Tests used:
# [1] = system: Ca9-22; experiment: Cytotoxicity against human Ca9-22 cells; format: functional, cell-based
# [2] = system: HepG2; experiment: Cytotoxicity against human HepG2 cells; format: functional, cell-based
# [3] = system: MCF7; experiment: Cytotoxicity against human MCF7 cells; format: functional, cell-based
# [4] = system: KB; experiment: Cytotoxicity against human KB cells; format: functional, cell-based
# [5] = system: J774.A1; experiment: Antiinflammatory activity in mouse J774A.1 cells assessed as decrease in LPS-stimulated TNFalpha production at 30 ug/ml; format: functional; set-up: scale not given: the % may be the effect or the level left
# Summary of the method: (§1)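 J774A.1 murine macrophages at 1 × 10⁶/mL in RPMI 1640 with 10% heat-inactivated FBS and 2 mM L-glutamine, 37 °C, 5% CO₂. Cells preincubated with cyclopeptide at 37 °C for 30 min, then stimulated with LPS (0.1 µg/mL) for a further 6 h. TNF-α and IL-6 in culture medium measured by ELISA. DMSO-treated cells served as controls.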
# [6] = system: A549; experiment: Cytotoxicity against human A549 cells; format: functional, cell-based
# [7] = system: J774.A1; experiment: Antiinflammatory activity in mouse J774A.1 cells assessed as decrease in LPS-stimulated IL6 production at 30 ug/ml; format: functional; set-up: scale not given: the % may be the effect or the level left; summary of the method: as §1
# [8] = system: MDA-MB-231; experiment: Cytotoxicity against human MDA-MB-231 cells; format: functional, cell-based
# [9] = system: Hep 3B2; experiment: Cytotoxicity against human Hep3B cells; format: functional, cell-based
# [10] = system: J774.A1; experiment: Antiinflammatory activity in mouse J774A.1 cells assessed as decrease in LPS-stimulated TNFalpha production at 3 ug/ml; format: functional, cell-based; summary of the method: as §1
# [11] = system: J774.A1; experiment: Antiinflammatory activity in mouse J774A.1 cells assessed as decrease in pam3Cys-stimulated IL6 production at 3 ug/ml
# [12] = system: J774.A1; experiment: Antiinflammatory activity in mouse J774A.1 cells assessed as decrease in pam3Cys-stimulated TNFalpha production at 1 ug/ml; format: functional, cell-based
# Summary of the method: (§2)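 J774A.1 murine macrophages at 1 × 10⁶/mL in RPMI 1640 with 10% heat-inactivated FBS and 2 mM L-glutamine, 37 °C, 5% CO₂. Cells pretreated with cyclopeptide for 30 min, then stimulated with the TLR2 ligand Pam3Cys for an additional 6 h. TNF-α or IL-6 in culture medium determined by ELISA.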
# [13] = system: J774.A1; experiment: Antiinflammatory activity in mouse J774A.1 cells assessed as decrease in LPS-stimulated IL6 production at 3 ug/ml; format: functional, cell-based; summary of the method: as §1
# [14] = system: J774.A1; experiment: Antiinflammatory activity in mouse J774A.1 cells assessed as decrease in LPS-stimulated IL6 production at 3 ug/ml
# [15] = system: J774.A1; experiment: Antiinflammatory activity in mouse J774A.1 cells assessed as decrease in pam3Cys-stimulated TNFalpha production at 3 ug/ml; format: functional; summary of the method: as §2
# [16] = system: J774.A1; experiment: Antiinflammatory activity in mouse J774A.1 cells assessed as decrease in LPS-stimulated TNFalpha production at 1 ug/ml; format: functional, cell-based; summary of the method: as §1
# [17] = system: J774.A1; experiment: Antiinflammatory activity in mouse J774A.1 cells assessed as decrease in pam3Cys-stimulated IL6 production at 3 ug/ml; format: functional, cell-based; summary of the method: as §2
# [18] = system: J774.A1; experiment: Antiinflammatory activity in mouse J774A.1 cells assessed as decrease in LPS-stimulated TNFalpha production at 3 to 50 ug/ml; format: functional, cell-based; summary of the method: as §1
# [19] = system: J774.A1; experiment: Antiinflammatory activity in mouse J774A.1 cells assessed as decrease in pam3Cys-stimulated IL6 production at 3 to 50 ug/ml; format: functional, cell-based; summary of the method: as §2
# [20] = system: J774.A1; experiment: Antiinflammatory activity in mouse J774A.1 cells assessed as decrease in LPS-stimulated IL6 production at 3 to 50 ug/ml; format: functional, cell-based; summary of the method: as §1
# [21] = system: J774.A1; experiment: Antiinflammatory activity in mouse J774A.1 cells assessed as decrease in pam3Cys-stimulated TNFalpha production at 30 ug/ml; format: functional; summary of the method: as §2
# [22] = system: J774.A1; experiment: Antiinflammatory activity in mouse J774A.1 cells assessed as decrease in pam3Cys-stimulated TNFalpha production at 5 ug/ml; format: functional; summary of the method: as §2
# [23] = system: J774.A1; experiment: Antiinflammatory activity in mouse J774A.1 cells assessed as decrease in pam3Cys-stimulated TNFalpha production at 50 ug/ml; format: functional; summary of the method: as §2
# [24] = system: J774.A1; experiment: Antiinflammatory activity in mouse J774A.1 cells assessed as decrease in pam3Cys-stimulated IL6 production; format: functional, cell-based; summary of the method: as §2
# [25] = system: J774.A1; experiment: Antiinflammatory activity in mouse J774A.1 cells assessed as decrease in pam3Cys-stimulated TNFalpha production at 10 ug/ml; format: functional; summary of the method: as §2
smiles,measurement,setting,value
CC(C)[C@@H]1NC(=O)[C@H](Cc2ccccc2)NC(=O)CNC(=O)[C@@H]2CCCN2C(=O)[C@H](C)NC(=O)[C@H](CO)NC1=O [ANNUMURICATIN C] (cyclo(APGFVS)),Activity,[1],inactive
same,Activity,[2],inactive
same,Activity,[3],inactive
same,IC50,[4],1000 nM
same,Activity,[5],50%
same,Activity,[6],inactive
same,Activity,[7],50%
same,Activity,[8],inactive
same,Activity,[9],inactive
CC(C)C[C@@H]1NC(=O)CNC(=O)[C@@H]2CCCN2C(=O)[C@H]([C@@H](C)O)NC(=O)[C@H](Cc2c[nH]c3ccccc23)NC(=O)[C@H](C)NC(=O)[C@H](CC(N)=O)NC1=O [CYCLOMONTANIN A] (cyclo(AWTPGLN)),Activity,[10],Active
same,Activity,[11],Active
same,Activity,[12],Active
same,Activity,[5],50%
same,Activity,[13],Active
same,Activity,[7],50%
same,Activity,[14],Active
same,Activity,"[15]; 1 ug/ml, in the assay text read “at 1 ug/ml” for “at 3 ug/ml”",Active
same,Activity,[16],Active
same,Activity,[17],Active
CC(C)[C@@H]1NC(=O)[C@H](Cc2c[nH]cn2)NC(=O)[C@H](CC(N)=O)NC(=O)[C@H](Cc2ccccc2)NC(=O)[C@H]([C@@H](C)O)NC(=O)[C@@H]2CCCN2C(=O)[C@@H]2CCCN2C(=O)[C@H](Cc2ccccc2)NC(=O)[C@H](CC(N)=O)NC1=O [CYCLOMONTANIN C] (cyclo(FNHVNFPPT)),Activity,[18],Active
same,Activity,[5],50%
same,Activity,[7],50%
same,Activity,[19],Active
same,Activity,[20],Active
CC(C)C[C@@H]1NC(=O)CNC(=O)[C@@H]2CCCN2C(=O)[C@H](CC(N)=O)NC(=O)[C@H](C)NC(=O)[C@H](Cc2ccc(O)cc2)NC(=O)[C@@H]2CCCN2C1=O [CYCLOMONTANIN D] (cyclo(ANPGLPY)),inhibition at 30 µg/mL,[21],85%
same,inhibition at 5 µg/mL,[22],50%
same,inhibition at 50 µg/mL,[23],90%
same,Activity,[24],Dose-dependent effect
same,Activity,[5],50%
same,Activity,[7],50%
same,inhibition at 3 µg/mL,[15],20%
same,inhibition at 10 µg/mL,[25],60%
